Test results reported in ChEMBL document CHEMBL1126043, “Novel thiazolidine-2,4-diones as potent euglycemic agents” (1992).

Columns and labels:
Mus musculus [1] = experiment: In vivo euglycemic activity of the compound (administered by oral gavage) in C57/6J-ob/ob mice is measured by normalization of blood glucose levels at a dose of 0.25(mg/kg); assay type: functional
Procedure, shortened: (§1)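 Mice bled from retro-orbital sinus into tubes with 2% sodium heparin for baseline glucose, then dosed by oral gavage once daily for 4 days in 0.25% (w/v) methylcellulose in water, no pH adjustment (0.1 mL per 20 g). Bled 24 h after fourth dose. Samples centrifuged 2 min at 10000g. Plasma glucose measured by hexokinase UV method. Results scaled to vehicle (0%) and ciglitazone 50 mg/kg (100%).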

Mus musculus [2] = experiment: In vivo euglycemic activity (administered by oral gavage) in C57/6J-ob/ob mice by normalization of blood glucose levels at a dose of 0.5 mg/kg.; assay type: functional; procedure, shortened: as §1
Mus musculus [3] = experiment: In vivo euglycemic activity of the compound (administered by oral gavage) in C57/6J-ob/ob mice is measured by normalization of blood glucose levels at a dose of 25(mg/kg); assay type: functional; procedure, shortened: as §1
Mus musculus [4] = experiment: In vivo euglycemic activity (administered by oral gavage) in C57/6J-ob/ob mice by normalization of blood glucose levels at a dose of 10 mg/kg.; assay type: functional; procedure, shortened: as §1
Mus musculus [5] = experiment: In vivo euglycemic activity (administered by oral gavage) in C57/6J-ob/ob mice measured by normalization of blood glucose levels at a dose of 5 mg/kg.; assay type: functional
Mus musculus [6] = experiment: In vivo euglycemic activity of the compound (administered by oral gavage) in C57/6J-ob/ob mice is measured by normalization of blood glucose levels at a dose of 2.5(mg/kg); assay type: functional; procedure, shortened: as §1
Mus musculus [7] = experiment: In vivo euglycemic activity (administered by oral gavage) in C57/6J-ob/ob mice by normalization of blood glucose levels at a dose of 1 mg/kg.; assay type: functional; procedure, shortened: as §1
Mus musculus [8] = experiment: In vivo euglycemic activity of the compound (administered by oral gavage) in C57/6J-ob/ob mice is measured by normalization of blood glucose levels at a dose of 0.1(mg/kg); assay type: functional; procedure, shortened: as §1
Mus musculus [9] = experiment: In vivo euglycemic activity of the compound (administered by oral gavage) in C57/6J-ob/ob mice is measured by normalization of blood glucose levels at a dose of 10(mg/kg).; assay type: functional; procedure, shortened: as §1
Mus musculus [10] = experiment: In vivo euglycemic activity of the compound (administered by oral gavage) in C57/6J-ob/ob mice is measured by normalization of blood glucose levels at a dose of 1(mg/kg).; assay type: functional; procedure, shortened: as §1
Mus musculus [11] = experiment: In vivo euglycemic activity of the compound (administered by oral gavage) in C57/6J-ob/ob mice is measured by normalization of blood glucose levels at a dose of 0.05(mg/kg); assay type: functional; procedure, shortened: as §1
Mus musculus [12] = experiment: In vivo euglycemic activity of the compound (administered by oral gavage) in C57/6J-ob/ob mice is measured by normalization of blood glucose levels at a dose of 50(mg/kg); assay type: functional
Mus musculus [13] = experiment: In vivo euglycemic activity of the compound (administered by oral gavage) in C57/6J-ob/ob mice is measured by normalization of blood glucose levels at a dose of 5(mg/kg)

O=C1NC(=O)C(Cc2ccc(C(=O)CCc3coc(-c4ccccc4)n3)cc2)S1 (stereo not given)
Normalization (Mus musculus [1]): 52%
Normalization (Mus musculus [2]): 30%

O=C1NC(=O)C(Cc2ccc(C(=O)/C=C/c3ccc(-c4ccccc4)cc3)cc2)S1 (stereo not given)
Normalization (Mus musculus [3]): 65%
Normalization (Mus musculus [4]): 56%

Cc1oc(-c2ccccc2)nc1CCC(=O)c1ccc(CC2SC(=O)NC2=O)s1 (stereo not given)
Normalization (Mus musculus [5]): 100%
Normalization (Mus musculus [6]): 99%
Normalization (Mus musculus [7]): 37%

Cc1oc(-c2ccc(C(F)(F)F)cc2)nc1CCC(=O)c1ccc(CC2SC(=O)NC2=O)cc1 (stereo not given)
Normalization (Mus musculus [8]): 88%
Normalization (Mus musculus [1]): 81%
Normalization (Mus musculus [2]): 69%
Normalization (Mus musculus [7]): 86%

O=C1NC(=O)C(Cc2ccc3c(c2)CCC(Cc2ccccc2)O3)S1 (stereo not given)
Normalization (Mus musculus [3]): 91%
Normalization (Mus musculus [5]): 48%
Normalization (Mus musculus [4]): 70%

O=C1NC(=O)C(Cc2ccc(C(=O)COc3ccccc3)cc2)S1 (stereo not given)
Normalization (Mus musculus [9]): 7%

O=C1NC(=O)C(Cc2ccc(C(=O)/C=C/c3ccccc3O)cc2)S1 (stereo not given)
Normalization (Mus musculus [3]): 0%

Cc1ccc(-c2nc(CCC(=O)c3ccc(CC4SC(=O)NC4=O)cc3)c(C)o2)cc1 (stereo not given)
Normalization (Mus musculus [1]): 15%
Normalization (Mus musculus [2]): 47%
Normalization (Mus musculus [10]): 47%

Cc1oc(-c2ccccc2)nc1CCC(O)c1ccc(CC2SC(=O)NC2=O)cc1 (stereo not given)
Normalization (Mus musculus [11]): 72%
Normalization (Mus musculus [8]): 93%
Normalization (Mus musculus [1]): 85%
Normalization (Mus musculus [2]): 100%

Cc1ccc(-c2nc(C/C=C/c3ccc(CC4SC(=O)NC4=O)s3)c(C)o2)cc1 (stereo not given)
Normalization (Mus musculus [6]): 90%
Normalization (Mus musculus [1]): 64%
Normalization (Mus musculus [2]): 73%
Normalization (Mus musculus [7]): 98%

Cc1oc(-c2ccccc2)nc1C/C=C/c1ccc(CC2SC(=O)NC2=O)cc1 (stereo not given)
Normalization (Mus musculus [8]): 29%
Normalization (Mus musculus [1]): 74%
Normalization (Mus musculus [2]): 84%

O=C1NC(=O)C(Cc2ccc(C(=O)CCc3ccccc3)cc2)S1 (stereo not given)
Normalization (Mus musculus [3]): 93%
Normalization (Mus musculus [5]): 53%
Normalization (Mus musculus [4]): 81%

Cc1ccc(-c2nc(CCC(=O)c3ccc(CC4SC(=O)NC4=O)cc3)co2)cc1 (stereo not given)
Normalization (Mus musculus [1]): 15%
Normalization (Mus musculus [2]): 0%

CC1(COc2ccc(CC3SC(=O)NC3=O)cc2)CCCCC1 (stereo not given) [CIGLITAZONE]
Normalization (Mus musculus [12]): 100%

COCc1ccc(/C=C/C(=O)c2ccc(CC3SC(=O)NC3=O)cc2)cc1 (stereo not given)
Normalization (Mus musculus [3]): 0%

COc1ccccc1/C=C/C(=O)c1ccc(CC2SC(=O)NC2=O)cc1 (stereo not given)
Normalization (Mus musculus [4]): 66%
Normalization (Mus musculus [13]): 50%

O=C1NC(=O)C(Cc2ccc(C(=O)/C=C/c3ccc(OCc4ccccc4)cc3)cc2)S1 (stereo not given)
Normalization (Mus musculus [3]): 96%
Normalization (Mus musculus [5]): 64%
Normalization (Mus musculus [4]): 57%

Cc1oc(-c2cccs2)nc1CCC(=O)c1ccc(CC2SC(=O)NC2=O)cc1 (stereo not given)
Normalization (Mus musculus [1]): 27%
Normalization (Mus musculus [2]): 71%
Normalization (Mus musculus [7]): 84%

Cc1ccc(-c2nc(CCC(=O)c3ccc(CC4SC(=O)NC4=O)cc3)c(C)o2)o1 (stereo not given)
Normalization (Mus musculus [8]): 47%
Normalization (Mus musculus [1]): 87%
Normalization (Mus musculus [2]): 68%

Cc1oc(-c2ccccc2)nc1CCC(=O)c1ccc(/C=C2\SC(=O)NC2=O)cc1
Normalization (Mus musculus [8]): 43%
Normalization (Mus musculus [2]): 81%
Normalization (Mus musculus [7]): 84%

O=C1NC(=O)C(Cc2ccc3c(c2)CCC(Cc2ccccc2)C3=O)S1 (stereo not given)
Normalization (Mus musculus [3]): 47%
Normalization (Mus musculus [5]): 39%
Normalization (Mus musculus [4]): 54%

COc1c(C)cc(-c2nc(CCC(=O)c3ccc(CC4SC(=O)NC4=O)cc3)c(C)o2)cc1C (stereo not given)
Normalization (Mus musculus [8]): 75%
Normalization (Mus musculus [2]): 100%
Normalization (Mus musculus [7]): 100%

O=C1NC(=O)C(Cc2ccc(CCCc3ccccc3)cc2)S1 (stereo not given)
Normalization (Mus musculus [3]): 73%
Normalization (Mus musculus [5]): 46%
Normalization (Mus musculus [4]): 77%

Cc1oc(-c2ccccc2)nc1CCC(=O)c1ccc(CC2SC(=O)NC2=O)cc1 (stereo not given) [DARGLITAZONE]
Normalization (Mus musculus [5]): 100%
Normalization (Mus musculus [4]): 100%
Normalization (Mus musculus [6]): 88%
Normalization (Mus musculus [8]): 83%
Normalization (Mus musculus [1]): 88%
Normalization (Mus musculus [2]): 97%
Normalization (Mus musculus [7]): 100%

O=C1NC(=O)C(Cc2ccc(C(=O)/C=C/c3ccccc3)cc2)S1 (stereo not given)
Normalization (Mus musculus [3]): 99%
Normalization (Mus musculus [5]): 23%
Normalization (Mus musculus [4]): 65%
